Measured values published in ChEMBL document CHEMBL1154107, “Inhibitors of VIM-2 by screening pharmacologically active and click-chemistry compound libraries” (Bioorg Med Chem, 2009).
Values after ≈ are worked out from the molar mass of the structure shown. Active and inactive are the calls of the source. The calls are words filed in the database; no cut-off is given here.

How the values were obtained:
[1] = Inhibition of VIM2 using nitrocefin as substrate after 15 mins by microtiter plate assay
[2] = Inhibition of IMP1 using nitrocefin as substrate after 15 mins by microtiter plate assay
[3] = Inhibition of IMP1 in Escherichia coli
[4] = Inhibition of VIM2 using CCF2 as substrate after 15 mins by FRET assay
[5] = Inhibition of VIM2 using nitrocefin as substrate at 56 uM after 15 mins by microtiter plate assay
[6] = tested on: Escherichia coli BL21(DE3); experiment: Inhibition of VIM2 in imipenem-resistant Escherichia coli BL21(DE3) assessed as potentiation of imipenem-induced bactericidal activity at 4.2 ug/mL after 18 hrs by checkerboard microdilution method
Summary of the method: (§1)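 Checkerboard in 96-well plates, 0.2 mL. […] BL21/VIM-2 pre-grown 5 h at 37°C with kanamycin; inoculum 1 × 10^6 CFU/mL. Shaken ≥18 h at 37°C. MIC read per CLSI; synergy by ΣFIC; QC strain ATCC 35218.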

Escherichia coli [7] = experiment: Bactericidal activity against imipenem-non resistant Escherichia coli BL21(DE3) at […] after 24 hrs by broth microdilution method; format: functional
[8] = tested on: Escherichia coli BL21(DE3); experiment: Inhibition of VIM2 in imipenem-resistant Escherichia coli BL21(DE3) assessed as potentiation of imipenem-induced bactericidal activity at 50 uM after 18 hrs by twofold serial broth dilution method
[9] = tested on: Escherichia coli BL21(DE3); experiment: (§2) Inhibition of VIM2 in imipenem-resistant Escherichia coli BL21(DE3) assessed as potentiation of imipenem-induced bactericidal activity at […] after 18 hrs by checkerboard microdilution method
Escherichia coli [10] = experiment: Bacteriostatic activity against imipenem-resistant Escherichia coli BL21(DE3) expressing VIM2 gene at […] after 24 hrs by broth microdilution method; format: functional
Escherichia coli [11] = experiment: Bactericidal activity against imipenem-resistant Escherichia coli BL21(DE3) expressing VIM2 gene at […] after 24 hrs by broth microdilution method; format: functional
Escherichia coli [12] = experiment: Bacteriostatic activity against imipenem-non resistant Escherichia coli BL21(DE3) at […] after 24 hrs by broth microdilution method; format: functional
[13] = tested on: Escherichia coli BL21(DE3); experiment: as §2; remark: listed apart in the source
[14] = Inhibition of TEM-1 using nitrocefin as substrate at 25 uM after 15 mins by microtiter plate assay
Escherichia coli [15] = experiment: Antibacterial activity against imipenem-resistant Escherichia coli BL21(DE3) expressing VIM2 gene after 18 hrs by twofold serial broth dilution method; format: functional
Summary of the method: (§3)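 Two-fold serial broth dilution MIC per CLSI, 10-point dilutions in Iso-Sensitest broth, 2 mL tubes. BL21 grown 5 h at 37°C in LB (kanamycin 30 μg/mL for pET-9a VIM-2 transformants). Inoculum 5 × 10^5 CFU/mL; shaken ≥18 h at 37°C aerobically.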

[16] = Inhibition of IMP1 using nitrocefin as substrate at 140 uM after 15 mins by microtiter plate assay
Escherichia coli [17] = experiment: Antibacterial activity against imipenem-non resistant Escherichia coli BL21(DE3) after 18 hrs by twofold serial broth dilution method; format: functional; summary of the method: as §3
[18] = tested on: Escherichia coli BL21(DE3); experiment: Inhibition of VIM2 in imipenem-resistant Escherichia coli BL21(DE3) assessed as potentiation of imipenem-induced bactericidal activity at 8.9 ug/mL after 18 hrs by checkerboard microdilution method; summary of the method: as §1
Escherichia coli [19] = experiment: Bactericidal activity against imipenem-non resistant Escherichia coli BL21(DE3) at […] after 6 hrs by broth microdilution method; format: functional
[20] = tested on: Escherichia coli BL21(DE3); experiment: Inhibition of VIM2 in imipenem-resistant Escherichia coli BL21(DE3) assessed as potentiation of imipenem-induced bactericidal activity at 4.5 ug/mL after 18 hrs by checkerboard microdilution method; summary of the method: as §1
Escherichia coli [21] = experiment: Bactericidal activity against imipenem-resistant Escherichia coli BL21(DE3) expressing VIM2 gene at […] after 6 hrs by broth microdilution method; format: functional
Escherichia coli [22] = experiment: Bactericidal activity against imipenem-non resistant Escherichia coli BL21(DE3) at […] up to 6 hrs by broth microdilution method; format: functional
Enterobacter cloacae = experiment: Inhibition of Enterobacter cloacae AmpC using nitrocefin as substrate at 25 uM after 15 mins by microtiter plate assay
Escherichia coli [23] = experiment: Selectivity ratio of MIC for imipenem-resistant Escherichia coli BL21(DE3) expressing VIM2 gene to MIC for imipenem-non resistant Escherichia coli BL21(DE3); format: functional
[24] = Inhibition of VIM2 using CCF2 as substrate at 36 uM after 15 mins by FRET assay
Summary of the method: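 FRET endpoint assay in 50 mM HEPES, 50 μM ZnSO4, 0.05% Brij 35, pH 7.1. VIM-2 (0.1 nM final) preincubated 15 min at RT with compound. CCF2-FA added to 10 μM final, 25 min at RT, stopped with EDTA. Excitation 409 nm, emissions 460 and 535 nm, read as ratio. Triplicate dilution series starting at 56 μM nominal.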

Escherichia coli [25] = experiment: Bactericidal activity against imipenem-resistant Escherichia coli BL21(DE3) expressing VIM2 gene at […] up to 6 hrs by broth microdilution method; format: functional
[26] = Inhibition of VIM2 using nitrocefin as substrate at 15 uM after 15 mins by microtiter plate assay
[27] = Inhibition of TEM-1 using nitrocefin as substrate after 15 mins by microtiter plate assay
[28] = Inhibition of VIM2 using nitrocefin as substrate by rapid dilution method
[29] = Inhibition of Enterobacter cloacae AmpC using nitrocefin as substrate after 15 mins by microtiter plate assay
[30] = Inhibition of VIM2 using CCF2 as substrate at 44 uM after 15 mins by FRET assay
Summary of the method: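 VIM-2 (0.1 nM final) in 50 mM HEPES, 50 μM ZnSO4, 0.05% Brij 35, pH 7.1, preincubated 15 min at RT with compound; CCF2-FA added to 10 μM, 25 min at RT, stopped with EDTA. Ratiometric fluorescence read at excitation 409 nm, emission 460/535 nm. Triplicate ten-point 1:3 dilutions; IC50 from four-parameter fit of ratio data.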

[31] = Inhibition of IMP1 using nitrocefin as substrate at 56 uM after 15 mins by microtiter plate assay

## O=C(O)CC(Cc1ccccc1Cl)C(=O)O (stereo not given)
[1]
  IC50: 33 µM
[2]
  IC50: 1.6 µM
  Ki: 1.6 µM
[3]
  Ki: 3.3 µM
[4]
  IC50: 50 µM

## O=S(=O)(NCc1[nH]nnc1CN1CCN(c2ccc(Cl)c(Cl)c2)CC1)c1ccc(I)cc1
[1]
  IC50: > 56 µM
[5]
  inhibition: 5%

## O=C1c2c(O)ccc(O)c2C(=O)c2c(NCCNCCO)ccc(NCCNCCO)c21
[6]
  Activity: Active
Escherichia coli [7]
  Activity: inactive
[8]
  Activity: Active
[9]
  Activity: Active
Escherichia coli [10]
  Activity: inactive
Escherichia coli [11]
  Activity: inactive
Escherichia coli [12]
  Activity: inactive
[13]
  Activity: Active

## Cc1ccc(Cl)cc1N1CCN(Cc2nn[nH]c2CNS(=O)(=O)c2ccc(I)cc2)CC1
[1]
  IC50: > 56 µM
[5]
  inhibition: 0%

## 4-[sequence] ACID
[14]
  inhibition: 0%
Escherichia coli [15]
  MIC: 17.9 µg/mL
[16]
  inhibition: 0%
Escherichia coli [17]
  MIC: 17.9 µg/mL
[18]
  Activity: Active
Escherichia coli [19]
  Activity: inactive
[20]
  Activity: Active
Escherichia coli [21]
  Activity: inactive
[8]
  Activity: Active
[9]
  Activity: Active
Escherichia coli [10]
  Activity: inactive
Escherichia coli [22]
  Activity: Active
Enterobacter cloacae
  inhibition: 0%
Escherichia coli [23]
  Ratio: 9
[24]
  inhibition: 83%
Escherichia coli [25]
  Activity: Active
[26]
  inhibition: 80%
Escherichia coli [12]
  Activity: inactive

## Cn1cc(Cc2nn[nH]c2CNS(=O)(=O)c2ccc(I)cc2)c2ccccc21
[1]
  IC50: > 56 µM
[5]
  inhibition: 11%

## C#CCCOCc1nn[nH]c1CNS(=O)(=O)c1ccc(I)cc1
[27]
  IC50: > 25 µM
[14]
  inhibition: 0%
Escherichia coli [15]
  MIC: > 60 µg/mL
[28]
  Ki: 0.41 µM
Escherichia coli [17]
  MIC: > 60 µg/mL
[29]
  IC50: > 25 µM
[1]
  IC50: 3.3 µM
[2]
  IC50: > 56 µM
[8]
  Activity: inactive
[5]
  inhibition: 79%
Enterobacter cloacae
  inhibition: 0%
[4]
  IC50: 1.3 µM
[30]
  inhibition: 76%
[31]
  inhibition: 0%

## 4-CHLOROMERCURIBENZOIC ACID
[27]
  IC50: > 25 µM
[29]
  IC50: > 25 µM

## CC1(C)OCC(COCc2nn[nH]c2CNS(=O)(=O)c2ccc(I)cc2)O1 (stereo not given)
[1]
  IC50: > 56 µM
[5]
  inhibition: 31%

## COCc1nn[nH]c1CNS(=O)(=O)c1ccc(I)cc1
[27]
  IC50: > 25 µM
[14]
  inhibition: 0%
Escherichia coli [15]
  MIC: > 60 µg/mL
[28]
  Ki: 1.41 µM
Escherichia coli [17]
  MIC: > 60 µg/mL
[29]
  IC50: > 25 µM
[1]
  IC50: 7.3 µM
[2]
  IC50: > 56 µM
[8]
  Activity: inactive
[5]
  inhibition: 74%
Enterobacter cloacae
  inhibition: 0%
[4]
  IC50: 4.1 µM
[30]
  inhibition: 90%
[31]
  inhibition: 0%

## C[C@@H](O)[C@H]1C(=O)N2C(C(=O)O)=C(SCCNC=N)C[C@H]12 [IMIPENEM ANHYDROUS]
Escherichia coli [17]
  MIC: 0.2 µg/mL (≈ 0.668 µM)
